# Results from different studies.
# Target: Mitogen-activated protein kinase kinase kinase 12 (MAP3K12, Homo sapiens, UniProt Q12852)
# Sequence (Q12852 1-859, as in one of the studies): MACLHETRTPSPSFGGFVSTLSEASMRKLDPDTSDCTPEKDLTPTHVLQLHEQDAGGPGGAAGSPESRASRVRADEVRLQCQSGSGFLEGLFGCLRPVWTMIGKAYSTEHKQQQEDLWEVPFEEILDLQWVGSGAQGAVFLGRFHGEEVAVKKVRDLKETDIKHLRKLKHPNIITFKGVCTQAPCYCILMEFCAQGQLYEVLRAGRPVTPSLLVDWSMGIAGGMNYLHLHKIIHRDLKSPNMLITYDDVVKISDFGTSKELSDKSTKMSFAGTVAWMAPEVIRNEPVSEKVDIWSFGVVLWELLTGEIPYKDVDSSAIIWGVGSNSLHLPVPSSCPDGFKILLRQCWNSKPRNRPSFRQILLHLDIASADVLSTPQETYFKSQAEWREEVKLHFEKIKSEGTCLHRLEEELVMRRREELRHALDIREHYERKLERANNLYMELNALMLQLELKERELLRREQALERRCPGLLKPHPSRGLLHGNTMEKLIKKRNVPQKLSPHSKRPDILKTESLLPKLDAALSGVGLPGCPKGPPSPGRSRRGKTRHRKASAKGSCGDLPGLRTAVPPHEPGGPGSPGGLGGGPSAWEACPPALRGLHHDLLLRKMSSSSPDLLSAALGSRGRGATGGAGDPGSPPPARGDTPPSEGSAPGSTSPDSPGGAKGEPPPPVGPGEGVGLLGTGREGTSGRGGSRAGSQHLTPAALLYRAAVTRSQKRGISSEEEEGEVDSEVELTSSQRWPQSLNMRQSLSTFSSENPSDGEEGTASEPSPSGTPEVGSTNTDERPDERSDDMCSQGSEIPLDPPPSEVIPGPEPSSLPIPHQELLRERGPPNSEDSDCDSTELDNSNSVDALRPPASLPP
Structure (SMILES),observed,method,tested at,remaining binding
O=C(NCCCN1CCOCC1)c1ccc(Nc2nccc(-c3cc4ccccc4s3)n2)cc1,binding,competition with immobilised ligand,1 µM,54%
COc1cnc(Nc2cccc(S(N)(=O)=O)c2)nc1N1CCN(c2ccccc2)C(=O)C1,binding,competition with immobilised ligand,1 µM,82%
Cc1cnn2ncc(-c3ccnc(N(C)C)n3)c2c1,binding,,1 µM,83%
Nc1ncc2c(n1)-c1c([nH]c3ccc(C#CC4CC4)cc13)CCCC2,binding,competition with immobilised ligand,1 µM,93%
CNCc1ccccc1-c1csc([C@H](C)Nc2nc(C)nc3cc(OC)c(OC)cc23)c1,cell-free assay,competition with immobilised ligand,1 µM,97%
CN(C)c1nccc(-c2cnc3ncccn23)n1,binding,,1 µM,67%
O=C(c1ccc(Nc2nccc(-c3cc4ccccc4s3)n2)cc1)N1CCC(N2CCCC2)CC1,binding,competition with immobilised ligand,1 µM,28%
c1cncc(-c2cccc(Nc3nccc(NC4CCCCC4)n3)c2)c1,binding,competition with immobilised ligand,10 µM,67%
CN(C)c1nccc(-c2cnn3ncccc23)n1,binding,,1 µM,98%
CN1CCN(c2cnc3c(C4CCN(C(=O)c5ccc(OC(F)(F)F)cc5N)CC4)ncnc3c2)CC1,cell-free assay,competition with immobilised ligand,1 µM,100%
O=C(c1ccc(Nc2ncc(Cl)c(-c3cc4ccccc4s3)n2)cc1)N1CCC(N2CCCC2)CC1,binding,competition with immobilised ligand,1 µM,6.9%
FC(F)(F)Oc1cccc(-c2cnc3ccc(-c4ccncc4)nn23)c1,cell-free assay,competition with immobilised ligand,5 µM,45%
Cc1cc(-n2nc(Cc3cc(F)cc(C(F)(F)F)c3)nc2C)ccc1C(N)=O,cell-free assay,competition with immobilised ligand,1 µM,100%
C[C@@H]1CCN(c2nccc(-c3cnn4ncccc34)n2)C1,binding,,1 µM,75%
CC(=O)C1=C(C)N(c2cccc(C(F)(F)F)c2)C(=O)N[C@@H]1c1ccc(C#N)nc1,cell-free assay,competition with immobilised ligand,1 µM,86.8%
CN(C)c1ncc(F)c(-c2cnn3ncccc23)n1,binding,,1 µM,72%
CN([C@@H]1CCc2c(CC(=O)O)c3ccccc3n2C1)S(=O)(=O)c1ccc(F)cc1,cell-free assay,competition with immobilised ligand,1 µM,100%
O=C(Nc1c[nH]nc1C(=O)NC1CCNCC1)c1cc(F)cc(F)c1,binding,competition with immobilised ligand,1 µM,88%
O=C(Nc1cnc(Oc2ccc(F)cc2)nc1)N1CCc2ncccc2[C@@H]1c1ccc(F)cc1,cell-free assay,competition with immobilised ligand,1 µM,100%
CN(c1nccc(-c2cnn3ncccc23)n1)C1CC1,binding,,1 µM,100%
